Source: paper PMC4954844 (European Journal of Drug Metabolism and Pharmacokinetics, 2015)
Like-named read-outs stand apart in the source and are kept apart here.

Experiments:
[1] = assay type: in vivo, male Crl:CD-1 mice
Outline: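 Male Crl:CD-1 mice (8–10 weeks, bred in-house) were fasted overnight with water and dosed at 50 mg/kg into the tail vein. 3–4 per time point were exsanguinated up to 60 min. Serum was clotted at room temperature, then spun. Brain, muscle, kidneys, liver, gut and lungs were homogenized 1:4 w/v in 0.1 M PBS. Samples were stored at −80 °C.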

[2] = Urinary excretion of unchanged LSF in mice; assay type: in vivo; details: 50 mg/kg i.v., within 4 h, unpublished data
Outline: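 Three mice received 50 mg/kg intravenously and were housed in metabolic cages. All urine was collected at 2 and 4 h post-dose with volumes recorded. Unchanged drug was quantified by the chiral HPLC-UV method after validation for murine urine, expressed as percent of dose excreted within 4 h.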

[3] = PBPK simulation and clearance scaling of LSF to a 70-kg human subject
[4] = Human pharmacokinetic study of LSF; assay type: in vivo; details: plasma, iv, 3 mg/kg
[5] = test system: human liver microsomes (CYP3A4, CYP2A6); details: biphasic, cited from earlier work
[6] = test system: human liver microsomes (CYP1A2 and a non-cytochrome P450 enzyme); details: biphasic, ref Lee and Slattery [1997]; cited from earlier work
[7] = ref Nicklasson et al. [2002], cited from earlier work
[8] = ref Bursten et al. [1998], cited from earlier work
[9] = mice, ref Wyska et al. [2007], cited from earlier work
[10] = mice, final PBPK model estimate
[11] = CYP2A6, ref Shin and Slattery [1998]
[12] = CYP3A4, ref Shin and Slattery [1998]

Kp ([1]; male, Crl:CD-1, mouse, brain/serum, iv, 50 mg/kg): 0.345 | Kp ([1]; male, Crl:CD-1, mouse, gut/serum, iv, 50 mg/kg): 0.892 | clearance ([1]; male, Crl:CD-1, mouse, intravenous, 50 mg/kg): 5.43 mL/min | concentration at 60 min ([1]; male, Crl:CD-1, mouse, iv, 50 mg/kg): < 1000 ng/mL | Kp ([1]; male, Crl:CD-1, mouse, kidneys/serum, iv, 50 mg/kg): 0.777 | Kp ([1]; male, Crl:CD-1, mouse, liver/serum, iv, 50 mg/kg): 0.859 | Kp ([1]; male, Crl:CD-1, mouse, lungs/serum, iv, 50 mg/kg): 0.758 | Kp ([1]; male, Crl:CD-1, mouse, muscle/serum, iv, 50 mg/kg): 0.64 | clearance ([1]; male, Crl:CD-1, mouse, serum, iv, 50 mg/kg): 1.44 mL/min | K M (LSF concentration at 50 % of the maximum rate of metabolism) [1, 10]: 1.777 µg/mL | V max (maximum rate of metabolism) [1, 10]: 9.644 µg/min | mean percentage of LSF dose excreted unchanged with urine [2]: 0.71 ± 0.13% | in vivo whole liver intrinsic clearance ([3]; calculated from human liver microsome Vmax/KM data and Eq. 11): 1,545.24 ml/min | plasma hepatic clearance ([3]; calculated from the in vivo intrinsic clearance (Eq. 12)): 477.54 mL/min | clearance [4]: 1280 mL/min
SMILES: C[C@@H](O)CCCCn1c(=O)c2c(ncn2C)n(C)c1=O [LSF, (−)-R-1-(5-hydroxyhexyl)-3,7-dimethylxanthine]
K M, lisofylline diol formation, high K M enzyme [5, 11]: 4.23 mM | V max, lisofylline diol formation, high K M enzyme [5, 11]: 0.429 nmol/min/mg of protein | K M, lisofylline diol formation, low K M enzyme [5, 12]: 0.0230 mM | V max, lisofylline diol formation, low K M enzyme [5, 12]: 0.0565 nmol/min/mg of protein | K M, formation of pentoxifylline from LSF, second (high K M) enzyme [6]: 158 µM | V max, formation of pentoxifylline from LSF, second (high K M) enzyme [6]: 0.928 nmol/min/mg | fraction unbound (fu) in human plasma ([7]; human plasma): 0.54 | blood to plasma LSF concentration ratio (CB/Cp) ([7]; human): 0.77 | maximum concentration (C max), observed ([8]; human subjects, oral 6 mg/kg): 226 ± 99.10 ng/mL | time to C max, observed ([8]; human subjects, oral 6 mg/kg): 0.53 ± 0.26 h | bioavailability ([8]; humans, oral): 5.9% | first-order absorption rate constant (ka) ([9]; oral administration): 0.024 min⁻¹ | fraction of the dose absorbed following oral administration (F) ([9]; oral administration): 0.16 | bioavailability ([9]; oral): 16%
